Reference: ChEMBL document CHEMBL3259739, “Synthesis and structure-activity relationship of trisubstituted thiazoles as Cdc7 kinase inhibitors” (Eur J Med Chem, 2014)

biological target: T1, Testis-specific serine/threonine-protein kinase 1 (Homo sapiens) (UniProt Q9BXA7); assay: Inhibition of TSSK1B (unknown origin) at 1 uM relative to control; details: values are per cent of control
T1 sequence (whole entry): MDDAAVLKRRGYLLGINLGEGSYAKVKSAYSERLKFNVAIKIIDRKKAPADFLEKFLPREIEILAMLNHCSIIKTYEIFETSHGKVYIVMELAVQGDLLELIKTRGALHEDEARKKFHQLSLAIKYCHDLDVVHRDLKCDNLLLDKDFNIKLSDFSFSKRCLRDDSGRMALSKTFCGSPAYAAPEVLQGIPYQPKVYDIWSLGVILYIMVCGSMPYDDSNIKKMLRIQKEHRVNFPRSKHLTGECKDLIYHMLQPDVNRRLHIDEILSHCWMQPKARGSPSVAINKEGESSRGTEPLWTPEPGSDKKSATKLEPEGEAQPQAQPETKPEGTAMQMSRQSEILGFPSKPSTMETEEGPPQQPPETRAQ
Outline: (§1)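 KinomeSCAN competitive binding panel of 100 kinases; compounds tested at 1 µM in duplicate; read-out is percent […] control.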

Row | residual binding, % of control [%] | SMILES
1 | 83 | COc1ccc(-c2nc(-c3ccnc(N)n3)sc2C(N)=O)c(Cl)c1
2 | 89 | CCOC(=O)c1sc(-c2ccncc2)nc1O

Row | SMILES | residual binding, % of control [%]
3 | NC(=O)c1sc(-c2ccnc(N)n2)nc1-c1ccc(Cl)cc1Cl | 100

biological target: T2, Mitogen-activated protein kinase kinase kinase 19 (Homo sapiens) (UniProt Q56UN5); assay: Inhibition of YSK4 (unknown origin) at 1 uM relative to control; details: values are per cent of control; outline: as §1
T2 sequence (whole entry): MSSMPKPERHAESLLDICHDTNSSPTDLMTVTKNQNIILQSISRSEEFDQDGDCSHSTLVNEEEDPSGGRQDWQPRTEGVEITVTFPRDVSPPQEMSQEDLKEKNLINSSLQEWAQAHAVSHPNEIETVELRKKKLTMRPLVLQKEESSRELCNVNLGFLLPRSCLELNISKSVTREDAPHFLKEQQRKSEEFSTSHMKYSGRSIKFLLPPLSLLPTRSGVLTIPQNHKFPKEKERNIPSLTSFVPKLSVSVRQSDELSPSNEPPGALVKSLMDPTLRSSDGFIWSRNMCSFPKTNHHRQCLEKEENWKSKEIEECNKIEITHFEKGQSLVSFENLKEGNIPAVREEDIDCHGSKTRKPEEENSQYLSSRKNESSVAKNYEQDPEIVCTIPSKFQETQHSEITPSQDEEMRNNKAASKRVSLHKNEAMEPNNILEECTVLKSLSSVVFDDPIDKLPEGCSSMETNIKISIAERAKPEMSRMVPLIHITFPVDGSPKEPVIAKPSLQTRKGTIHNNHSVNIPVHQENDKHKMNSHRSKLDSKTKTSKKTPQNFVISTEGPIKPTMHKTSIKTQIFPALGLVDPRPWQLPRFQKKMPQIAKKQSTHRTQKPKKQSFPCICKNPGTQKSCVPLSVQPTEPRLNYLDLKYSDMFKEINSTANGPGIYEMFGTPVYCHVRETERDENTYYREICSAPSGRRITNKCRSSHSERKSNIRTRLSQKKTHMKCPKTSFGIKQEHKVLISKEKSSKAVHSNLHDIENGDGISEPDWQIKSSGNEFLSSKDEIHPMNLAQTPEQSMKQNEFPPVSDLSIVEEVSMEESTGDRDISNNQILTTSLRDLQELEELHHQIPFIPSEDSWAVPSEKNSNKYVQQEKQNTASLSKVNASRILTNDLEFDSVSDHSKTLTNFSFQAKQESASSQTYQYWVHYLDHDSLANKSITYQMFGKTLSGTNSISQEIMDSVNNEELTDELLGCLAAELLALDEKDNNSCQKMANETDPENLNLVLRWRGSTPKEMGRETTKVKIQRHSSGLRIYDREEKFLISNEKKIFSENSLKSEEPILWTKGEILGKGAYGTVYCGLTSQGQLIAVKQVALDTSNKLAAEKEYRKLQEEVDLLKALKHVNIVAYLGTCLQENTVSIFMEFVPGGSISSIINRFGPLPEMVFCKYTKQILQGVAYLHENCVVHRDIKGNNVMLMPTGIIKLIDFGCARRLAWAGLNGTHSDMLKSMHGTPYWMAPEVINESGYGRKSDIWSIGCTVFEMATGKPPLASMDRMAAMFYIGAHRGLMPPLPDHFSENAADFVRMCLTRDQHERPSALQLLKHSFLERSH

Row | residual binding, % of control [%] | SMILES
4 | 34 | COc1ccc(-c2nc(-c3ccnc(N)n3)sc2C(N)=O)c(Cl)c1
5 | 97 | CCOC(=O)c1sc(-c2ccncc2)nc1O

Row | SMILES | residual binding, % of control [%]
6 | NC(=O)c1sc(-c2ccnc(N)n2)nc1-c1ccc(Cl)cc1Cl | 41

biological target: Bone morphogenetic protein receptor type-1A (Homo sapiens) (UniProt P36894); assay: Inhibition of BMPR1A (unknown origin) at 1 uM relative to control; values are per cent of control; details: not given
Sequence (P36894 whole entry): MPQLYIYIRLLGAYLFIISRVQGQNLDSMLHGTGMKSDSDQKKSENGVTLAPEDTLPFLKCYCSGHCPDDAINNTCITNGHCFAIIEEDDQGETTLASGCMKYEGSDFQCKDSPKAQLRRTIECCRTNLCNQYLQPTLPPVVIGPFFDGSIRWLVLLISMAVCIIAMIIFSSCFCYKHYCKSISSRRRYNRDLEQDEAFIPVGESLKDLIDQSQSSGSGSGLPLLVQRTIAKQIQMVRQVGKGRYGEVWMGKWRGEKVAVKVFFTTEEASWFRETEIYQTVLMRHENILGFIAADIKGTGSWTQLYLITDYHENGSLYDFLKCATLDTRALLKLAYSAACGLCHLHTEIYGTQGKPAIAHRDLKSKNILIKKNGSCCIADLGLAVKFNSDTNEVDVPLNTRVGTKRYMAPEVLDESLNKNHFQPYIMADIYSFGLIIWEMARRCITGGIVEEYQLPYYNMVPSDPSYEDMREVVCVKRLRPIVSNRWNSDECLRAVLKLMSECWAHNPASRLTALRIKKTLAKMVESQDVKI

Row | residual activity [%] | SMILES
7 | 81 | COc1ccc(-c2nc(-c3ccnc(N)n3)sc2C(N)=O)c(Cl)c1
8 | 82 | CCOC(=O)c1sc(-c2ccncc2)nc1O

Row | SMILES | residual activity [%]
9 | NC(=O)c1sc(-c2ccnc(N)n2)nc1-c1ccc(Cl)cc1Cl | 94

biological target: T3, Mitogen-activated protein kinase kinase kinase 7 (Homo sapiens) (UniProt O43318); assay: Inhibition of TAK1 (unknown origin) at 1 uM relative to control; details: values are per cent of control; outline: as §1
T3 sequence (whole entry): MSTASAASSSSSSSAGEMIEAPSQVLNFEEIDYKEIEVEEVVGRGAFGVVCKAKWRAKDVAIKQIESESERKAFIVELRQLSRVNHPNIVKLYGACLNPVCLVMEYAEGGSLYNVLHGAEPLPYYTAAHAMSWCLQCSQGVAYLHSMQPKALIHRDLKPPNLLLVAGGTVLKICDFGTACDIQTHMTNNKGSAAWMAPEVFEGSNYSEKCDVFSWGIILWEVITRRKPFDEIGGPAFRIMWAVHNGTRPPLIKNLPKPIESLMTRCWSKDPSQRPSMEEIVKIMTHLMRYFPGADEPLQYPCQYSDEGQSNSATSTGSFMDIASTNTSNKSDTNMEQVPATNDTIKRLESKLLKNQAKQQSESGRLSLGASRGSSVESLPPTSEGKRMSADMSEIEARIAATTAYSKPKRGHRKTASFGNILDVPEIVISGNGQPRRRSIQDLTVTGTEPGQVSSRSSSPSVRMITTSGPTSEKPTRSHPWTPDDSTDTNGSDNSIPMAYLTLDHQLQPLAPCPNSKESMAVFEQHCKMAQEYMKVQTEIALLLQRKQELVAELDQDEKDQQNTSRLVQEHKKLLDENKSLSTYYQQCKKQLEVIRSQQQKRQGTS

Row | residual binding, % of control [%] | SMILES
10 | 49 | COc1ccc(-c2nc(-c3ccnc(N)n3)sc2C(N)=O)c(Cl)c1
11 | 65 | CCOC(=O)c1sc(-c2ccncc2)nc1O

Row | SMILES | residual binding, % of control [%]
12 | NC(=O)c1sc(-c2ccnc(N)n2)nc1-c1ccc(Cl)cc1Cl | 34

biological target: Serine/threonine-protein kinase PAK 2 (Homo sapiens) (UniProt Q13177); assay: Inhibition of PAK2 (unknown origin) at 1 uM relative to control; details: values are per cent of control; outline: as §1
Sequence (Q13177 whole entry): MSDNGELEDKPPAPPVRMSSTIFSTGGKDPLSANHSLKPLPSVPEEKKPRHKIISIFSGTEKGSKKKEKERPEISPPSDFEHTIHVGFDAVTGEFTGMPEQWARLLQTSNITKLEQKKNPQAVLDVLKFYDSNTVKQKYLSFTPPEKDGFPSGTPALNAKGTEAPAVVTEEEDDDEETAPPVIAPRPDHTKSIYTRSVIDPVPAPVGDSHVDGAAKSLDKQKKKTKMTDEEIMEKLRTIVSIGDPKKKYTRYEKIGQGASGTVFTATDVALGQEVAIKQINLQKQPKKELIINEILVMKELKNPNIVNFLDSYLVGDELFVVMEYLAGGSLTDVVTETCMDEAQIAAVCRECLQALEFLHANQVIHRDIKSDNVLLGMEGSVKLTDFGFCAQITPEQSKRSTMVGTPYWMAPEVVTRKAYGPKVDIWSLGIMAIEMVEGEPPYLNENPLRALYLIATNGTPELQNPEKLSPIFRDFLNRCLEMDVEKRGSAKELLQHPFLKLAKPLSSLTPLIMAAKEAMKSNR

Row | residual binding, % of control [%] | SMILES
13 | 89 | COc1ccc(-c2nc(-c3ccnc(N)n3)sc2C(N)=O)c(Cl)c1
14 | 99 | CCOC(=O)c1sc(-c2ccncc2)nc1O

Row | SMILES | residual binding, % of control [%]
15 | NC(=O)c1sc(-c2ccnc(N)n2)nc1-c1ccc(Cl)cc1Cl | 100

biological target: Rho-associated protein kinase 2 (Homo sapiens) (UniProt O75116); assay: Inhibition of ROCK2 (unknown origin) at 1 uM relative to control; details: values are per cent of control; outline: as §1
Sequence (O75116 whole entry, looked up): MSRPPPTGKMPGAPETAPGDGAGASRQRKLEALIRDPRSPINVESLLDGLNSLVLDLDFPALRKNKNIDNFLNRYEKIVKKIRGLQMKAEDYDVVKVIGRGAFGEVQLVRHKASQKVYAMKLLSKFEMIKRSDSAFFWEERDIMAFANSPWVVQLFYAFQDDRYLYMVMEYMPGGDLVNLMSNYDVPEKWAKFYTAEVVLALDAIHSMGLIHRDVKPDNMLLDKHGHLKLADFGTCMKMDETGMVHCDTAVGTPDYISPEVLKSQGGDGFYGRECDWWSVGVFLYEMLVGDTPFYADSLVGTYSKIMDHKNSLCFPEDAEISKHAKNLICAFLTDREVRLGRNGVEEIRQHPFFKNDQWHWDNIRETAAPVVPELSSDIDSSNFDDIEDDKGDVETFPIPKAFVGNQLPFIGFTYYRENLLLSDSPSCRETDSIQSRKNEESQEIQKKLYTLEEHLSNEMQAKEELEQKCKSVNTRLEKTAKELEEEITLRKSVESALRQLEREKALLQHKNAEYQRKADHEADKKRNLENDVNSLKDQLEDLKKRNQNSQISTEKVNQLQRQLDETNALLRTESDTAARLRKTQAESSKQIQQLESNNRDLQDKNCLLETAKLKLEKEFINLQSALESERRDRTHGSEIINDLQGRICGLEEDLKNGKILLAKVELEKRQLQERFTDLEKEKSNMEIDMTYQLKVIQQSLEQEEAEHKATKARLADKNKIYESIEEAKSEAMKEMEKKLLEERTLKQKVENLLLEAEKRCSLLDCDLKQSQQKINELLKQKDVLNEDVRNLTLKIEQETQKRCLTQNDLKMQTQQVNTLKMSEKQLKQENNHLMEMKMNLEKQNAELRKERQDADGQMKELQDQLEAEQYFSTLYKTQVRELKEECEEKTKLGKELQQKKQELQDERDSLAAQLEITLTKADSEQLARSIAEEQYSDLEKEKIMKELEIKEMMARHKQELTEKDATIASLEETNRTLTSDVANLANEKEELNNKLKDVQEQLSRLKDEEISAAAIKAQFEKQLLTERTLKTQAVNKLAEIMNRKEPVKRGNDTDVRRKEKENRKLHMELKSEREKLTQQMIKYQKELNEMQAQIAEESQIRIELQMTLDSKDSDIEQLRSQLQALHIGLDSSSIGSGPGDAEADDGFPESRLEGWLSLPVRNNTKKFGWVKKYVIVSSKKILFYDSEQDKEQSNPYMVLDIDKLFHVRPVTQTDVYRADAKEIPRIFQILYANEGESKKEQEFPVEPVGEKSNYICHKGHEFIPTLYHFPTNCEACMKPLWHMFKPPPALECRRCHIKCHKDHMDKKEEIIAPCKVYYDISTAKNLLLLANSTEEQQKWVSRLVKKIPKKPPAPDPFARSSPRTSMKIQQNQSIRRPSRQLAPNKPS

Row | residual binding, % of control [%] | SMILES
16 | 27 | COc1ccc(-c2nc(-c3ccnc(N)n3)sc2C(N)=O)c(Cl)c1
17 | 92 | CCOC(=O)c1sc(-c2ccncc2)nc1O

Row | SMILES | residual binding, % of control [%]
18 | NC(=O)c1sc(-c2ccnc(N)n2)nc1-c1ccc(Cl)cc1Cl | 34

biological target: Glycogen synthase kinase-3 beta (Homo sapiens) (UniProt P49841); assay: Inhibition of GSK3B (unknown origin) at 1 uM relative to control; values are per cent of control; details: not given
Sequence (P49841 whole entry, looked up): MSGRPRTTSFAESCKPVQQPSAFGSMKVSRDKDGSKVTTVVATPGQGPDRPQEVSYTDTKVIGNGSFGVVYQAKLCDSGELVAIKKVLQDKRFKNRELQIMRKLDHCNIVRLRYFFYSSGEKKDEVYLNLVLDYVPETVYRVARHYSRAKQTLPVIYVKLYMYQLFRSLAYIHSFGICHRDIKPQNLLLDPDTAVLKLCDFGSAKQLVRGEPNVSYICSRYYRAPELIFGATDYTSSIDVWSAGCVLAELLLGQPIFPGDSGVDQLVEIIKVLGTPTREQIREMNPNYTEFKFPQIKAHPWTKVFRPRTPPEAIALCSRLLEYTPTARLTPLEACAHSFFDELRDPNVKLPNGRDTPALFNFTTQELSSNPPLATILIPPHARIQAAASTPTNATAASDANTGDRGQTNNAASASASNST

Row | residual activity [%] | SMILES
19 | 6.8 | COc1ccc(-c2nc(-c3ccnc(N)n3)sc2C(N)=O)c(Cl)c1
20 | 100 | CCOC(=O)c1sc(-c2ccncc2)nc1O

Row | SMILES | residual activity [%]
21 | NC(=O)c1sc(-c2ccnc(N)n2)nc1-c1ccc(Cl)cc1Cl | 6.4

biological target: Phosphatidylinositol 4,5-bisphosphate 3-kinase catalytic subunit alpha isoform (Homo sapiens) (UniProt P42336); assay: Inhibition of PIK3CA (unknown origin) at 1 uM relative to control; details: values are per cent of control; outline: as §1
Sequence (P42336 whole entry, canonical isoform): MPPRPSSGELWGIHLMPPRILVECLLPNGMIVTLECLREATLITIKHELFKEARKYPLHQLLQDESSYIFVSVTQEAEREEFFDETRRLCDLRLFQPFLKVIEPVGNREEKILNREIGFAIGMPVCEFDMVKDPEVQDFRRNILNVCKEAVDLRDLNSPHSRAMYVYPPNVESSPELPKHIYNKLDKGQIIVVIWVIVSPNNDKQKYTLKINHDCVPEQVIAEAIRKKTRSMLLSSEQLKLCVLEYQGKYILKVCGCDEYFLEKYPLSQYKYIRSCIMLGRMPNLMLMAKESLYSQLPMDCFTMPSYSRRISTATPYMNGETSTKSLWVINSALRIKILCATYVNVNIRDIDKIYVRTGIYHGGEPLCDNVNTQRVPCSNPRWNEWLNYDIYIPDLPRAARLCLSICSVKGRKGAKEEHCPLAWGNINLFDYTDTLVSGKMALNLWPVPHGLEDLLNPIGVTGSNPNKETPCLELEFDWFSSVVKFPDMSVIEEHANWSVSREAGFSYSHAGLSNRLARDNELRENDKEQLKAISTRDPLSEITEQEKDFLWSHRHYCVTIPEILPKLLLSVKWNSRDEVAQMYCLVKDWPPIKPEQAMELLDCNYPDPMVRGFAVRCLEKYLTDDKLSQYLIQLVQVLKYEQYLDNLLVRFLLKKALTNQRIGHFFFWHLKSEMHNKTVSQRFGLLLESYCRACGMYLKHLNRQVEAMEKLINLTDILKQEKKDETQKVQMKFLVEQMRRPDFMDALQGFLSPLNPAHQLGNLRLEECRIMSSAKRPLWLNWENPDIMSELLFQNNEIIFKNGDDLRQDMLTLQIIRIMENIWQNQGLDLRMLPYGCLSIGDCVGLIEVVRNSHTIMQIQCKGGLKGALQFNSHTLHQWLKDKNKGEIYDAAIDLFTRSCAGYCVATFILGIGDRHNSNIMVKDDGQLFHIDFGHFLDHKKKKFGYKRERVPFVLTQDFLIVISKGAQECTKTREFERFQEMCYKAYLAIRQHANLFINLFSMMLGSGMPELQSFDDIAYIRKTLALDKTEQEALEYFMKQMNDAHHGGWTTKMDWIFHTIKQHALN

Row | residual binding, % of control [%] | SMILES
22 | 83 | COc1ccc(-c2nc(-c3ccnc(N)n3)sc2C(N)=O)c(Cl)c1
23 | 100 | CCOC(=O)c1sc(-c2ccncc2)nc1O

Row | SMILES | residual binding, % of control [%]
24 | NC(=O)c1sc(-c2ccnc(N)n2)nc1-c1ccc(Cl)cc1Cl | 78
